Reference: ChEMBL document CHEMBL1800022, “Structure-activity relationships of a series of analogues of the RFamide-related peptide 26RFa” (J Med Chem, 2011)
Activity calls are given as the source filed them. No cut-off for these calls is given here. Non-standard residues stand in square brackets, D forms with d. Residues, ends and D or L forms follow the SMILES beside them. *: point of attachment. NBn2 = c1ccc(CN(Cc2ccccc2)*)cc1; X3 = C1CCN(N(N2CCCCC2)*)CC1; Nle = CCCC[C@H](N)C(=O)O; Cbz = O=C(OCc1ccccc1)*; NHBn = c1ccc(CN*)cc1; Piv = CC(C)(C)C(=O)*; Bz = O=C(c1ccccc1)*

target: T1, Pyroglutamylated RF-amide peptide receptor (Homo sapiens, UniProt Q96P65); assay: Agonist activity at DYKDDDDK-flagged human GPR103 receptor expressed in CHO-K1 cells co-expressing G-protein alpha16 assessed as stimulation of calcium mobilization after 2 mins by fluorometric analysis; type: functional, cell-based
T1 sequence (Q96P65 whole entry): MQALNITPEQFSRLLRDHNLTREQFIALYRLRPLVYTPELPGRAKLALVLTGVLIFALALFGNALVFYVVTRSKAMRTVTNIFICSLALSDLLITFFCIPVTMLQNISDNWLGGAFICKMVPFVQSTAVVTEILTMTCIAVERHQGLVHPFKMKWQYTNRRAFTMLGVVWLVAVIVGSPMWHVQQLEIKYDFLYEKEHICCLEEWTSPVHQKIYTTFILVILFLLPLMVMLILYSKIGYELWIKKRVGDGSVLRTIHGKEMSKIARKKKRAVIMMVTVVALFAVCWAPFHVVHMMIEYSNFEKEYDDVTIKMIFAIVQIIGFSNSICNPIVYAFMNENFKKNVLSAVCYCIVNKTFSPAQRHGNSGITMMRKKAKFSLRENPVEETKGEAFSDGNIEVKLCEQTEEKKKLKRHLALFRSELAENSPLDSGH
How it was run: (§1)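 CHO-K1 cells stably expressing Gα16 and C-terminally flag-tagged human GPR103 (Geneticin-selected), plated at 40 000 cells/well 24 h before assay. Loaded with 2 μM Fluo-4AM for 1 h, washed, then 30 min in HBSS with 2.5 mM probenecid and 5 mM HEPES. Peptides added at 10^-12 to 10^-5 M final and fluorescence read for 2 min. Triplicates; EC50 from sigmoidal variable-slope fit, at least three experiments.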

EC50 | SMILES
166 nM | CC(C)C[C@H](NC(=O)[C@H](CC(N)=O)NC(=O)CNC(=O)[C@H](CC(C)C)NC(=O)[C@@H]1CCCN1C(=O)CNC(=O)[C@H](CO)NC(=O)[C@@H](N)[C@@H](C)O)C(=O)N[C@@H](C)C(=O)N[C@@H](CCC(=O)O)C(=O)N[C@@H](CCC(=O)O)C(=O)N[C@@H](CC(C)C)C(=O)N[C@@H](CC(N)=O)C(=O)NCC(=O)N[C@@H](Cc1ccc(O)cc1)C(=O)N[C@@H](CO)C(=O)N[C@@H](CCCNC(=N)N)C(=O)N[C@@H](CCCCN)C(=O)N[C@@H](CCCCN)C(=O)NCC(=O)NCC(=O)N[C@@H](Cc1ccccc1)C(=O)N[C@@H](CO)C(=O)N[C@@H](Cc1ccccc1)C(=O)N[C@@H](CCCNC(=N)N)C(=O)N[C@@H](Cc1ccccc1)C(=O)N(Cc1ccccc1)Cc1ccccc1 (H-TSGPLGNLAEELNGYSRKKGGFSFRF-NBn2)
30.2 nM | CC(C)C[C@H](NC(=O)[C@H](CCC(=O)O)NC(=O)[C@H](CCC(=O)O)NC(=O)[C@H](C)NC(=O)[C@H](CC(C)C)NC(=O)[C@@H](N)CC(N)=O)C(=O)N[C@@H](CC(N)=O)C(=O)NCC(=O)N[C@@H](Cc1ccc(O)cc1)C(=O)N[C@@H](CO)C(=O)N[C@@H](CCCNC(=N)N)C(=O)N[C@@H](CCCCN)C(=O)N[C@@H](CCCCN)C(=O)NCC(=O)NCC(=O)N[C@@H](Cc1ccccc1)C(=O)N[C@@H](CO)C(=O)N[C@@H](Cc1ccccc1)C(=O)N[C@@H](CCCNC(=N)N)C(=O)N[C@@H](Cc1ccccc1)C(N)=O (H-NLAEELNGYSRKKGGFSFRF-NH2)
722 nM | N=C(N)NCCC[C@H](NC(=O)[C@H](Cc1ccccc1)NC(=O)[C@H](CO)NC(=O)[C@H](Cc1ccccc1)NC(=O)CNC(=O)CNC(=O)c1ccccc1)C(=O)N[C@@H](Cc1ccccc1)C(N)=O (Bz-GGFSFRF-NH2)
10.4 nM | CC(C)C[C@H](NC(=O)[C@H](CC(N)=O)NC(=O)CNC(=O)[C@H](CC(C)C)NC(=O)[C@@H]1CCCN1C(=O)CNC(=O)[C@H](CO)NC(=O)[C@@H](N)[C@@H](C)O)C(=O)N[C@@H](C)C(=O)N[C@@H](CCC(=O)O)C(=O)N[C@@H](CCC(=O)O)C(=O)N[C@@H](CC(C)C)C(=O)N[C@@H](CC(N)=O)C(=O)NCC(=O)N[C@@H](Cc1ccc(O)cc1)C(=O)N[C@@H](CO)C(=O)N[C@@H](CCCNC(=N)N)C(=O)N[C@@H](CCCCN)C(=O)N[C@@H](CCCCN)C(=O)NCC(=O)NCC(=O)N[C@@H](Cc1ccccc1)C(=O)N[C@@H](CO)C(=O)N[C@@H](Cc1ccccc1)C(=O)N[C@@H](CCCNC(=N)N)C(=O)N[C@@H](Cc1ccccc1)C(N)=O (H-TSGPLGNLAEELNGYSRKKGGFSFRF-NH2)
43.2 nM | CC(C)C[C@H](NC(=O)[C@@H]1CCCN1)C(=O)NCC(=O)N[C@@H](CC(N)=O)C(=O)N[C@@H](CC(C)C)C(=O)N[C@@H](C)C(=O)N[C@@H](CCC(=O)O)C(=O)N[C@@H](CCC(=O)O)C(=O)N[C@@H](CC(C)C)C(=O)N[C@@H](CC(N)=O)C(=O)NCC(=O)N[C@@H](Cc1ccc(O)cc1)C(=O)N[C@@H](CO)C(=O)N[C@@H](CCCN=C(N)N)C(=O)N[C@@H](CCCCN)C(=O)N[C@@H](CCCCN)C(=O)NCC(=O)NCC(=O)N[C@@H](Cc1ccccc1)C(=O)N[C@@H](CO)C(=O)N[C@@H](Cc1ccccc1)C(=O)N[C@@H](CCCN=C(N)N)C(=O)N[C@@H](Cc1ccccc1)C(N)=O (H-PLGNLAEELNGYSRKKGGFSFRF-NH2)
741 nM | CCCC[C@H](NC(=O)[C@H](Cc1ccccc1)NC(=O)CNC(=O)CN)C(=O)N[C@@H](Cc1ccccc1)C(=O)N[C@@H](CCCN=C(N)N)C(=O)N[C@@H](Cc1ccccc1)C(N)=O (H-GGF[Nle]FRF-NH2)
2980 nM | C[C@H](NC(=O)CN)C(=O)N[C@@H](Cc1ccccc1)C(=O)N[C@@H](CO)C(=O)N[C@@H](Cc1ccccc1)C(=O)N[C@@H](CCCN=C(N)N)C(=O)N[C@@H](Cc1ccccc1)C(N)=O (H-GAFSFRF-NH2)
826 nM | NC(=O)[C@H](Cc1ccccc1)NC(=O)[C@H](CCCN=C(N)N)NC(=O)[C@H](Cc1ccccc1)NC(=O)[C@H](CO)NC(=O)[C@H](Cc1ccccc1)NC(=O)CNC(=O)CNC(=O)OCc1ccccc1 (Cbz-GGFSFRF-NH2)
282 nM | CC(C)C[C@H](NC(=O)[C@H](CC(N)=O)NC(=O)CNC(=O)[C@H](CC(C)C)NC(=O)[C@@H]1CCCN1C(=O)CNC(=O)[C@H](CO)NC(=O)[C@@H](N)[C@@H](C)O)C(=O)N[C@@H](C)C(=O)N[C@@H](CCC(=O)O)C(=O)N[C@@H](CCC(=O)O)C(=O)N[C@@H](CC(C)C)C(=O)N[C@@H](CC(N)=O)C(=O)NCC(=O)N[C@@H](Cc1ccc(O)cc1)C(=O)N[C@@H](CO)C(=O)N[C@@H](CCCNC(=N)N)C(=O)N[C@@H](CCCCN)C(=O)N[C@@H](CCCCN)C(=O)NCC(=O)NCC(=O)N[C@@H](Cc1ccccc1)C(=O)N[C@@H](CO)C(=O)N[C@@H](Cc1ccccc1)C(=O)N[C@@H](CCCNC(=N)N)C(=O)N[C@@H](Cc1ccccc1)C(=O)N(N1CCCCC1)N1CCCCC1 (H-TSGPLGNLAEELNGYSRKKGGFSFRF-X3)
4980 nM | NCC(=O)NCC(=O)N[C@@H](Cc1ccccc1)C(=O)N[C@H](CO)C(=O)N[C@@H](Cc1ccccc1)C(=O)N[C@@H](CCCN=C(N)N)C(=O)N[C@@H](Cc1ccccc1)C(N)=O
2540 nM | CC(C)(C)C(=O)NCC(=O)NCC(=O)N[C@@H](Cc1ccccc1)C(=O)N[C@@H](CO)C(=O)N[C@@H](Cc1ccccc1)C(=O)N[C@@H](CCCN=C(N)N)C(=O)N[C@@H](Cc1ccccc1)C(N)=O (Piv-GGFSFRF-NH2)
67 nM | CC(C)C[C@H](NC(=O)[C@H](CC(N)=O)NC(=O)CNC(=O)[C@H](CC(C)C)NC(=O)[C@@H]1CCCN1C(=O)CNC(=O)[C@H](CO)NC(=O)[C@@H](N)[C@@H](C)O)C(=O)N[C@@H](C)C(=O)N[C@@H](CCC(=O)O)C(=O)N[C@@H](CCC(=O)O)C(=O)N[C@@H](CC(C)C)C(=O)N[C@@H](CC(N)=O)C(=O)NCC(=O)N[C@@H](Cc1ccc(O)cc1)C(=O)N[C@@H](CO)C(=O)N[C@@H](CCCNC(=N)N)C(=O)N[C@@H](CCCCN)C(=O)N[C@@H](CCCCN)C(=O)NCC(=O)NCC(=O)N[C@@H](Cc1ccccc1)C(=O)N[C@@H](CO)C(=O)N[C@@H](Cc1ccccc1)C(=O)N[C@@H](CCCNC(=N)N)C(=O)NCc1ccccc1 (H-TSGPLGNLAEELNGYSRKKGGFSFR-NHBn)
3350 nM | C[C@H](N)C(=O)NCC(=O)N[C@@H](Cc1ccccc1)C(=O)N[C@@H](CO)C(=O)N[C@@H](Cc1ccccc1)C(=O)N[C@@H](CCCNC(=N)N)C(=O)N[C@@H](Cc1ccccc1)C(N)=O (H-AGFSFRF-NH2)
739 nM | N=C(N)NCCC[C@H](NC(=O)[C@H](Cc1ccccc1)NC(=O)[C@H](CO)NC(=O)[C@H](Cc1ccccc1)NC(=O)CNC(=O)CN)C(=O)N[C@@H](Cc1ccccc1)C(N)=O
1710 nM | NCCCC[C@H](N)C(=O)NCC(=O)NCC(=O)N[C@@H](Cc1ccccc1)C(=O)N[C@@H](CO)C(=O)N[C@@H](Cc1ccccc1)C(=O)N[C@@H](CCCN=C(N)N)C(=O)N[C@@H](Cc1ccccc1)C(N)=O (H-KGGFSFRF-NH2)

target: T2, Pyroglutamylated RF-amide peptide receptor (Homo sapiens) (UniProt Q96P65); assay: Antagonist activity at DYKDDDDK-flagged human GPR103 receptor expressed in CHO-K1 cells co-expressing G-protein alpha16 assessed as inhibition of 26RFa-induced calcium mobilization after 2 mins by fluorometric analysis; type: functional, cell-based
T2 sequence (whole entry): T1 sequence (Q96P65 whole entry)
How it was run: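 Same Gα16/flag-hGPR103 CHO-K1 cells, Fluo-4AM loading and HBSS/probenecid/HEPES buffer. Triplicates; IC50 reported as mean ± SEM of at least three experiments.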

inhibition | SMILES
inactive | C[C@H](NC(=O)[C@H](Cc1ccccc1)NC(=O)[C@H](CO)NC(=O)[C@H](Cc1ccccc1)NC(=O)CNC(=O)CN)C(=O)N[C@@H](Cc1ccccc1)C(N)=O (H-GGFSFAF-NH2)
inactive | CC(C)C[C@H](NC(=O)[C@H](CC(N)=O)NC(=O)CNC(=O)[C@H](CC(C)C)NC(=O)[C@@H]1CCCN1C(=O)CNC(=O)[C@H](CO)NC(=O)[C@@H](N)[C@@H](C)O)C(=O)N[C@@H](C)C(=O)N[C@@H](CCC(=O)O)C(=O)N[C@@H](CCC(=O)O)C(=O)N[C@@H](CC(C)C)C(=O)N[C@@H](CC(N)=O)C(=O)NCC(=O)N[C@@H](Cc1ccc(O)cc1)C(=O)N[C@@H](CO)C(=O)N[C@@H](CCCNC(=N)N)C(=O)N[C@@H](CCCCN)C(N)=O (H-TSGPLGNLAEELNGYSRK-NH2)
inactive | N=C(N)NCCC[C@H](NC(=O)[C@H](Cc1ccccc1)NC(=O)[C@H](CO)NC(=O)[C@H](Cc1ccccc1)NC(=O)CNC(=O)CN)C(=O)N[C@@H](Cc1ccccc1)C(=O)NCc1ccccc1 (H-GGFSFRF-NHBn)
inactive | N=C(N)NCCC[C@H](NC(=O)[C@H](Cc1ccccc1)NC(=O)[C@H](CO)NC(=O)[C@@H](Cc1ccccc1)NC(=O)CNC(=O)CN)C(=O)N[C@@H](Cc1ccccc1)C(N)=O

target: T2, Pyroglutamylated RF-amide peptide receptor (Homo sapiens); assay: Agonist activity at DYKDDDDK-flagged human GPR103 receptor expressed in CHO-K1 cells co-expressing G-protein alpha16 assessed as stimulation of calcium mobilization at 10' -12 to 10^-5 M after 2 mins by fluorometric analysis; type: functional, cell-based; how it was run: as §1

Activity | SMILES
inactive | C[C@H](NC(=O)[C@H](Cc1ccccc1)NC(=O)[C@H](CO)NC(=O)[C@H](Cc1ccccc1)NC(=O)CNC(=O)CN)C(=O)N[C@@H](Cc1ccccc1)C(N)=O (H-GGFSFAF-NH2)
inactive | CC(C)C[C@H](NC(=O)[C@H](CC(N)=O)NC(=O)CNC(=O)[C@H](CC(C)C)NC(=O)[C@@H]1CCCN1C(=O)CNC(=O)[C@H](CO)NC(=O)[C@@H](N)[C@@H](C)O)C(=O)N[C@@H](C)C(=O)N[C@@H](CCC(=O)O)C(=O)N[C@@H](CCC(=O)O)C(=O)N[C@@H](CC(C)C)C(=O)N[C@@H](CC(N)=O)C(=O)NCC(=O)N[C@@H](Cc1ccc(O)cc1)C(=O)N[C@@H](CO)C(=O)N[C@@H](CCCNC(=N)N)C(=O)N[C@@H](CCCCN)C(N)=O (H-TSGPLGNLAEELNGYSRK-NH2)
inactive | N=C(N)NCCC[C@H](NC(=O)[C@H](Cc1ccccc1)NC(=O)[C@H](CO)NC(=O)[C@H](Cc1ccccc1)NC(=O)CNC(=O)CN)C(=O)N[C@@H](Cc1ccccc1)C(=O)NCc1ccccc1 (H-GGFSFRF-NHBn)
inactive | N=C(N)NCCC[C@H](NC(=O)[C@H](Cc1ccccc1)NC(=O)[C@H](CO)NC(=O)[C@@H](Cc1ccccc1)NC(=O)CNC(=O)CN)C(=O)N[C@@H](Cc1ccccc1)C(N)=O
inactive | N=C(N)NCCC[C@H](NC(=O)[C@H](Cc1ccccc1)NC(=O)[C@H](CO)NC(=O)[C@H](Cc1ccccc1)NC(=O)CNC(=O)CN)C(=O)N[C@@H](Cc1ccccc1)C(=O)N(Cc1ccccc1)Cc1ccccc1 (H-GGFSFRF-NBn2)
inactive | N=C(N)NCCC[C@H](NC(=O)[C@H](Cc1ccccc1)NC(=O)[C@H](CO)NC(=O)[C@@H](N)Cc1ccccc1)C(=O)N[C@@H](Cc1ccccc1)C(N)=O (H-FSFRF-NH2)
